Consider 1 compound from ChEMBL document CHEMBL1124158, “Importance of the N-terminal domain of the type II angiotensin antagonist sarmesin for receptor blockade” (J Med Chem, 1988).

Experiment [1] is filed under the species Rattus norvegicus. As to the kind of experiment: Negative logarithm of the concentration of compound required to reduce the response of EC50 dose of ANG II to the response to half the EC50 dose. The note with it: read-out: pA2 (converted). The format is functional, organism-based. The procedure, abridged: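 Rat isolated uterus: defatted horns from diethylstilbestrol-primed virgin Sprague-Dawley rats (150-250 g), halved, 1 g tension, 3-mL bath of 150 mM NaCl, 5.6 mM KCl, 0.18 mM NaHCO₃, 1.4 mM glucose, pH 7.0, oxygenated. Isotonic contractions to human ANG II. pA2 = −log antagonist concentration lowering the EC50-dose response to that of half the EC50 dose.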

The species entered for experiment [2] is Rattus norvegicus. Briefly: Agonistic activity determined by matching the response with an equivalent response to ANG II (human)-evaluated in rat uterus bioassay. The format is functional. The procedure, abridged: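 Uterine horns (defatted) from diethylstilbestrol-primed virgin Sprague-Dawley rats (150-250 g), halved, held under 1 g tension in a 3-mL bath: 150 mM NaCl, 5.6 mM KCl, 0.18 mM NaHCO₃, 1.4 mM glucose, pH 7.0, oxygen-gassed. Isotonic contractions recorded. Agonist activity expressed relative to an equivalent contraction produced by human ANG II.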

With `CC[C@H](C)[C@H](NC(=O)[C@@H]1CCCN1C(=O)[C@H](Cc1c[nH]cn1)NC(=O)[C@@H](NC(=O)[C@H](Cc1ccc(O)cc1)NC(=O)[C@@H](NC(=O)[C@H](CCCN=C(N)N)NC(=O)CNC)C(C)C)[C@@H](C)CC)C(=O)O`, the Kb in the experiment listed under Rattus norvegicus [1] was 7.94 nM. For the same compound, the Activity in the experiment listed under Rattus norvegicus [2] is less than 0.01%.
